This passage reports MIC and CC50 results from ChEMBL document CHEMBL1781961, “Synthesis and in vitro antibacterial activity of 7-(3-alkoxyimino-4-amino-4-methylpiperidin-1-yl) fluoroquinolone derivatives” (Eur J Med Chem, 2011).

SMILES strings stand for the structures. ≈ marks a conversion by molar mass, not a printed value.

The subject of series [1] is Staphylococcus aureus. Briefly: Antibacterial activity against 10^4 CFU Staphylococcus aureus ATCC 25923 after 18 hrs by CLSI agar dilution method. Type of series: functional. The following applies: ATCC 25923, 18 h. For orientation: Agar dilution tests growth on a series of plates holding different concentrations.
Series [2] relates to Staphylococcus aureus. Briefly: Antibacterial activity against 10^4 CFU methicillin-sensitive Staphylococcus aureus 08-1 after 18 hrs by CLSI agar dilution method. Type of series: functional. The following applies: 08-1, 18 h.
Series [3] concerns Staphylococcus aureus. The series is described as follows: Antibacterial activity against 10^4 CFU methicillin-resistant Staphylococcus aureus 08-1 after 18 hrs by CLSI agar dilution method. The format is functional. The following applies: 08-1, 18 h.
Series [4] concerns Staphylococcus epidermidis. Briefly: Antibacterial activity against 10^4 CFU methicillin-sensitive Staphylococcus epidermidis 09-6 after 18 hrs by CLSI agar dilution method. The conditions noted are these: 09-6, 18 h. Type of series: functional.
The test system of series [5] is Staphylococcus epidermidis. The series is described as follows: Antibacterial activity against 10^4 CFU methicillin-resistant Staphylococcus epidermidis 09-2 after 18 hrs by CLSI agar dilution method. Type of series: functional. The conditions noted are these: 09-2, 18 h.
For a further series, the system named is Streptococcus pneumoniae. Briefly: Antibacterial activity against 10^4 CFU Streptococcus pneumoniae 08-4 after 18 hrs by CLSI agar dilution method. The format is functional. The conditions noted are these: 08-4, 18 h.
In series [6] the test system is Enterococcus faecalis. The series is described as follows: Antibacterial activity against 10^4 CFU Enterococcus faecalis 08-10 after 18 hrs by CLSI agar dilution method. Type of series: functional. The following applies: 08-10, 18 h.
For series [7], the system named is Enterococcus faecalis. Briefly: Antibacterial activity against 10^4 CFU Enterococcus faecalis 08-12 after 18 hrs by CLSI agar dilution method. The format is functional. The conditions noted are these: 08-12, 18 h.
Series [8] has as its system Enterococcus faecium. Briefly: Antibacterial activity against 10^4 CFU Enterococcus faecium 08-2 after 18 hrs by CLSI agar dilution method. The conditions noted are these: 08-2, 18 h. Type of series: functional.
The subject of series [9] is Enterococcus faecium. The series is described as follows: Antibacterial activity against 10^4 CFU Enterococcus faecium 06-7 after 18 hrs by CLSI agar dilution method. The following applies: 06-7, 18 h. The format is functional.
Series [10] concerns Escherichia coli. The series is described as follows: Antibacterial activity against 10^4 CFU Escherichia coli ATCC 25922 after 18 hrs by CLSI agar dilution method. Type of series: functional. The conditions noted are these: ATCC 25922, 18 h.
Series [11] relates to Escherichia coli. Briefly: Antibacterial activity against 10^4 CFU Escherichia coli 08-21 after 18 hrs by CLSI agar dilution method. The conditions noted are these: 08-21, 18 h. Type of series: functional.
Series [12] relates to Klebsiella pneumoniae. The series is described as follows: Antibacterial activity against 10^4 CFU Klebsiella pneumoniae 09-22 after 18 hrs by CLSI agar dilution method. Type of series: functional. The conditions noted are these: 09-22, 18 h.
The subject of series [13] is Klebsiella pneumoniae. Briefly: Antibacterial activity against 10^4 CFU Klebsiella pneumoniae 09-23 after 18 hrs by CLSI agar dilution method. Type of series: functional. The following applies: 09-23, 18 h.
Series [14] deals with Pseudomonas aeruginosa. Briefly: Antibacterial activity against 10^4 CFU Pseudomonas aeruginosa ATCC 27853 after 18 hrs by CLSI agar dilution method. Type of series: functional. The conditions noted are these: ATCC 27853, 18 h.
Series [15] relates to Pseudomonas aeruginosa. The series is described as follows: Antibacterial activity against 10^4 CFU Pseudomonas aeruginosa 09-32 after 18 hrs by CLSI agar dilution method. The following applies: 09-32, 18 h. The format is functional.
A short description of series [16]: Cytotoxicity against MDCK cells after 48 hrs by CPE assay. The format is cell-based, Canis lupus familiaris. The following applies: dog. The method in brief: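 MDCK cells kept in Minimum Essential Medium with Earle's salt plus 10% fetal bovine serum at 37 °C, 5% CO₂. […] Medium then replaced by assay medium with or without compound. After 48 h exposure, viability read by CPE assay. CC₅₀ calculated by Reed–Muench analysis.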

Consider `CO/N=C1\CN(c2nc3c(cc2F)c(=O)c(C(=O)O)cn3C2CC2)CCC1(C)N` (stereo not drawn), for which the MIC in the series on Staphylococcus aureus [1] came to 0.25 µg/mL (≈ 0.62 µM); in the series on Staphylococcus aureus [2], 0.25 µg/mL (≈ 0.62 µM); with Staphylococcus aureus [3] it was 0.25 µg/mL (≈ 0.62 µM); in [4] it was 0.25 µg/mL (≈ 0.62 µM); in series [5], 0.25 µg/mL (≈ 0.62 µM); in the series with Streptococcus pneumoniae, 4 µg/mL (≈ 9.92 µM). The MIC against Enterococcus faecalis [6] stood at 16 µg/mL (≈ 39.7 µM); with Enterococcus faecalis [7], 16 µg/mL (≈ 39.7 µM); with Enterococcus faecium [8], 64 µg/mL (≈ 159 µM); against Enterococcus faecium [9], 16 µg/mL (≈ 39.7 µM); in the series on Escherichia coli [10] it was 8 µg/mL (≈ 19.8 µM); against Escherichia coli [11], 16 µg/mL (≈ 39.7 µM). Besides, the MIC in the series on Klebsiella pneumoniae [12] was 16 µg/mL (≈ 39.7 µM); against Klebsiella pneumoniae [13], 2 µg/mL (≈ 4.96 µM); in the series with Pseudomonas aeruginosa [14] it was 4 µg/mL (≈ 9.92 µM); against Pseudomonas aeruginosa [15] it was 16 µg/mL (≈ 39.7 µM). The compound also displayed a CC50 at 48 h in series [16] of 77.4 µM.
On to `CCO/N=C1\CN(c2nc3c(cc2F)c(=O)c(C(=O)O)cn3C2CC2)CCC1(C)N` (stereo not drawn), for which the MIC came to 0.125 µg/mL (≈ 0.299 µM) against Staphylococcus aureus [1]; 0.25 µg/mL (≈ 0.599 µM) against Staphylococcus aureus [2]; 0.25 µg/mL (≈ 0.599 µM) in the series with Staphylococcus aureus [3]; 0.25 µg/mL (≈ 0.599 µM) in [4]; 0.25 µg/mL (≈ 0.599 µM) in [5]; 0.25 µg/mL (≈ 0.599 µM) against Streptococcus pneumoniae. Moreover, the MIC with Enterococcus faecalis [6] is over 128 µg/mL; against Enterococcus faecalis [7], over 128 µg/mL; in the series with Enterococcus faecium [8], over 128 µg/mL; against Enterococcus faecium [9], over 128 µg/mL; against Escherichia coli [10], 128 µg/mL (≈ 307 µM); against Escherichia coli [11], over 128 µg/mL. Also, the MIC was over 128 µg/mL against Klebsiella pneumoniae [12], over 128 µg/mL in the series on Klebsiella pneumoniae [13], 8 µg/mL (≈ 19.2 µM) in the series with Pseudomonas aeruginosa [14] and 2 µg/mL (≈ 4.79 µM) in the series on Pseudomonas aeruginosa [15]. In [16], this compound displayed a CC50 at 48 h of 300 µM.
On to `CO/N=C1\CN(c2nc3c(cc2F)c(=O)c(C(=O)O)cn3-c2ccc(F)cc2F)CCC1(C)N` (stereo not drawn), for which the MIC worked out at 0.25 µg/mL (≈ 0.526 µM) in the series on Staphylococcus aureus [1]; 0.25 µg/mL (≈ 0.526 µM) against Staphylococcus aureus [2]; 0.25 µg/mL (≈ 0.526 µM) against Staphylococcus aureus [3]; 0.25 µg/mL (≈ 0.526 µM) in series [4]; 0.25 µg/mL (≈ 0.526 µM) in series [5]; 1 µg/mL (≈ 2.1 µM) against Streptococcus pneumoniae. The MIC against Enterococcus faecalis [6] was 64 µg/mL (≈ 135 µM); against Enterococcus faecalis [7], 64 µg/mL (≈ 135 µM); with Enterococcus faecium [8], over 128 µg/mL; against Enterococcus faecium [9], over 128 µg/mL; in the series on Escherichia coli [10], 16 µg/mL (≈ 33.7 µM); in the series with Escherichia coli [11] it was over 128 µg/mL. The MIC against Klebsiella pneumoniae [12] came out at 64 µg/mL (≈ 135 µM); with Klebsiella pneumoniae [13], 64 µg/mL (≈ 135 µM); in the series on Pseudomonas aeruginosa [14], 4 µg/mL (≈ 8.41 µM); in the series on Pseudomonas aeruginosa [15], 0.25 µg/mL (≈ 0.526 µM). In series [16], this compound yielded a CC50 at 48 h of 93 µM.
Turning to `CCO/N=C1\CN(c2nc3c(cc2F)c(=O)c(C(=O)O)cn3-c2ccc(F)cc2F)CCC1(C)N` (stereo not drawn), the MIC stood at 0.25 µg/mL (≈ 0.511 µM) with Staphylococcus aureus [1]; 0.25 µg/mL (≈ 0.511 µM) in the series with Staphylococcus aureus [2]; 2 µg/mL (≈ 4.09 µM) with Staphylococcus aureus [3]; 0.25 µg/mL (≈ 0.511 µM) in [4]; 0.25 µg/mL (≈ 0.511 µM) in series [5]; 0.25 µg/mL (≈ 0.511 µM) in the series with Streptococcus pneumoniae. Besides, the MIC in the series on Enterococcus faecalis [6] was 8 µg/mL (≈ 16.3 µM); against Enterococcus faecalis [7], 32 µg/mL (≈ 65.4 µM); against Enterococcus faecium [8] it was 64 µg/mL (≈ 131 µM); against Enterococcus faecium [9] it was over 128 µg/mL; against Escherichia coli [10] it was 16 µg/mL (≈ 32.7 µM); in the series with Escherichia coli [11], 32 µg/mL (≈ 65.4 µM). The MIC in the series on Klebsiella pneumoniae [12] was determined as 32 µg/mL (≈ 65.4 µM); in the series on Klebsiella pneumoniae [13], 32 µg/mL (≈ 65.4 µM); in the series on Pseudomonas aeruginosa [14], 4 µg/mL (≈ 8.17 µM); with Pseudomonas aeruginosa [15], 0.5 µg/mL (≈ 1.02 µM). In series [16], this compound displayed a CC50 at 48 h of 128 µM.
Take `C[C@H]1COc2c(N3CCN(C)CC3)c(F)cc3c(=O)c(C(=O)O)cn1c23.C[C@H]1COc2c(N3CCN(C)CC3)c(F)cc3c(=O)c(C(=O)O)cn1c23.O` [LEVOFLOXACIN]: the MIC is 0.25 µg/mL with Staphylococcus aureus [1]; 0.125 µg/mL in the series with Staphylococcus aureus [2]; 0.125 µg/mL against Staphylococcus aureus [3]; 4 µg/mL in series [4]; 0.25 µg/mL in series [5]; 8 µg/mL in the series on Enterococcus faecalis [6]. For the same compound, the MIC worked out at 8 µg/mL in the series with Enterococcus faecalis [7]; 4 µg/mL against Enterococcus faecium [8]; 16 µg/mL against Enterococcus faecium [9]; 2 µg/mL against Escherichia coli [10]; 16 µg/mL against Escherichia coli [11]; 16 µg/mL in the series with Klebsiella pneumoniae [12]. Besides, the MIC in the series with Klebsiella pneumoniae [13] and against Pseudomonas aeruginosa [15] was 16 µg/mL in each case.
For `COc1c(N2C[C@@H]3CCCN[C@@H]3C2)c(F)cc2c(=O)c(C(=O)O)cn(C3CC3)c12` [MOXIFLOXACIN], the CC50 at 48 h in [16] was 161 µM.

What is called MIC is the least concentration at which growth counts as inhibited. Read a high MIC as a need for much substance. By CC50 is commonly meant the concentration at which the toxic effect on the cells reaches its halfway point.
